Test results: ChEMBL document CHEMBL5523695, “Discovery of small molecule benzothiazole and indole derivatives tackling tau 2N4R and α-synuclein fibrils” (Bioorg Med Chem, 2024)
Active and inactive are the calls of the source. No cut-off for these calls is given here.

How the values were obtained:
[1] = molecular target: Alpha-synuclein (Homo sapiens) (UniProt P37840); experiment: Inhibition of recombinant alpha-Synuclein (unknown origin) aggregation assessed as reduction in fluorescence intensity by measuring residual activity at 100 uM measured every 20 mins for 40 to 70 hrs by Thioflavin T based fluorescence analysis relative to control; conditions: time 40-70 hrs
Outline: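 Recombinant α-syn (2 μM final) in 10 mM PBS pH 7.4 with 0.5 mM SDS and 300 mM NaCl. Compound at 100 μM final, ThT 20 μM, one borosilicate bead per well. Read at 37 °C every 20 min after 10 s shaking, ex 440/em 485 nm, for 40–70 h. Background was ThT plus 0.25 % DMSO without protein. Plateau fluorescence expressed as % of control, triplicates, mean ± SEM.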

[2] = molecular target: Alpha-synuclein (Homo sapiens) (UniProt P37840); experiment: Inhibition of recombinant alpha-Synuclein (unknown origin) aggregation assessed as reduction in oligomer formation at compound-protein ratio of 1:0.6 incubated for 10 mins in presence of 53W light exposure for 1 sec by PICUP assay
Outline: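 α-Syn (60 μM) in 10 mM phosphate buffer was cross-linked with Ru(bpy)3 (300 μM) and ammonium persulfate (6 mM), compound at 50, 100 or 200 μM. Light from a 53 W incandescent bulb for 1 s. Laemmli/2-mercaptoethanol added, then 95 °C for 10 min. Samples run on 16 % SDS-PAGE with Coomassie stain; oligomer bands at 35–40 kDa assessed. Controls lacked light or Ru(bpy)3.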

[3] = molecular target: Alpha-synuclein (Homo sapiens) (UniProt P37840); experiment: Inhibition of recombinant alpha-Synuclein (unknown origin) aggregation assessed as reduction in fluorescence intensity measured every 20 mins for 40 to 70 hrs by Thioflavin T based fluorescence analysis; conditions: dose 3.125-25 µM, time 40-70 hrs
[4] = molecular target: T1, Microtubule-associated protein tau (Homo sapiens, UniProt P10636); experiment: Inhibition of tau 2N4R (unknown origin) aggregation expressed in Escherichia coli Rosetta BL21 cells assessed as reduction in oligomer formation at 50 to 200 uM incubated for 10 mins in presence of 53W light exposure for 60 sec by PICUP assay; conditions: dose 50-200 µM
Outline: (§1)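 Tau 2N4R or 0N4R, expressed in-house from a pET30a construct in E. coli Rosetta BL21 and purified by heat step plus SP cation exchange, used at 10 μM in 10 mM phosphate buffer. Compound at 50, 100 and 200 μM. Ru(bpy)3 at 300 μM and APS at 6 mM, 60 s light exposure. Samples boiled at 95 °C for 10 min in reducing Laemmli buffer, then 16 % SDS-PAGE with Coomassie.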

[5] = molecular target: T1, Microtubule-associated protein tau; experiment: Inhibition of human tau 0N4R aggregation expressed in Escherichia coli Rosetta BL21 cells assessed as reduction in oligomer formation at 50 to 200 uM incubated for 10 mins in presence of 53W light exposure for 60 sec by PICUP assay; conditions: dose 50-200 µM; outline: as §1
[6] = molecular target: Alpha-synuclein (Homo sapiens) (UniProt P37840); experiment: Inhibition of recombinant alpha-Synuclein (unknown origin) aggregation assessed as reduction in protein fibril formation at 100 uM measured after 68 hrs by TEM analysis
Outline: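 α-Syn (2 μM) samples taken from the ThT kinetic runs after about 68 h at 37 °C, compound at 100 μM, vehicle 0.25 % DMSO. Applied to Formvar-carbon copper grids for 1 min, washed, and stained with 1 % uranyl acetate for 1 min. Imaged by TEM at 40k magnification, 100 kV.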

[7] = molecular target: T1, Microtubule-associated protein tau; experiment: Inhibition of unfolded tau 2N4R (unknown origin) aggregation expressed in Escherichia coli Rosetta BL21 cells assessed as reduction in protein fibril formation at 100 uM measured after 72 hrs by TEM analysis
Outline: (§2)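 Recombinant tau 2N4R (6 μM) incubated with compound at 100 μM, or 0.25 % DMSO, in 10 mM PBS pH 7.4 for 72 h at 37 °C. Placed on Formvar-carbon copper grids for 1 min, rinsed, and negatively stained with 1 % uranyl acetate. TEM at 40k magnification, 100 kV.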

[8] = molecular target: T1, Microtubule-associated protein tau; experiment: Inhibition of unfolded tau 2N4R (unknown origin) aggregation expressed in Escherichia coli Rosetta BL21 cells assessed as reduction in formation of large dense accumulation of tau fibrils at 100 uM measured after 72 hrs by TEM analysis; outline: as §2
[9] = molecular target: T1, Microtubule-associated protein tau; experiment: Inhibition of unfolded tau 2N4R (unknown origin) aggregation expressed in Escherichia coli Rosetta BL21 cells assessed as reduction in short and fine needle like fibrils at 100 uM measured after 72 hrs by TEM analysis; outline: as §2
[10] = molecular target: T1, Microtubule-associated protein tau; experiment: Inhibition of unfolded tau 2N4R (unknown origin) aggregation expressed in Escherichia coli Rosetta BL21 cells assessed as appearance of rounded structures at 100 uM measured after 72 hrs by TEM analysis; outline: as §2
[11] = molecular target: Alpha-synuclein (Homo sapiens) (UniProt P37840); experiment: (§3) Inhibition of alpha-syn inclusion formation in human M17D cells expressing doxycyclin-inducible alpha-syn-S3K::YFP inclusion-prone fusion protein assessed as reduction in inclusions treated with compound starting from 24 hrs post plating followed by doxycyclin addition at 48 hrs and measured 96 hrs post plating by Incucyte-based analysis; format: cell-based; conditions: time 72.0 hrs
Outline: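 M17D-TR/αS-3K::YFP cells seeded at 30,000 per well and dosed 24 h post-plating at 1.25–40 μM (vehicle 0.1 % DMSO). Transgene induced at 48 h with dox at 1 μg/mL final. At 96 h, Incucyte analysis of punctate YFP inclusions, expressed as fold change vs DMSO. Two independent experiments, 6–12 wells total, mean ± SD, Dunnett's post-hoc test.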

[12] = as §3, with “Cytotoxicity against” for “Inhibition of alpha-syn inclusion formation in”, “cell confluency at <20 uM” for “inclusions”; format: toxicity; conditions: 72 h
Outline: (§4)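 Dox-inducible M17D-TR/αS-3K::YFP neuroblastoma cells seeded at 30,000 per well. Compound added 24 h after plating at 1.25–40 μM, with 0.1 % DMSO as vehicle. Dox at 1 μg/mL final was added at 48 h. At 96 h, Incucyte imaging gave confluence fold change vs vehicle. N = 2 independent experiments, 6–12 wells total. Mean ± SD, one-way ANOVA with Dunnett's test.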

[13] = as §3, with “Cytotoxicity against” for “Inhibition of alpha-syn inclusion formation in”, “cell confluency at 20 to 40 uM” for “inclusions”; format: toxicity; conditions: 72 h, dose 20-40 µM; outline: as §4

T1 sequence (P10636 whole entry): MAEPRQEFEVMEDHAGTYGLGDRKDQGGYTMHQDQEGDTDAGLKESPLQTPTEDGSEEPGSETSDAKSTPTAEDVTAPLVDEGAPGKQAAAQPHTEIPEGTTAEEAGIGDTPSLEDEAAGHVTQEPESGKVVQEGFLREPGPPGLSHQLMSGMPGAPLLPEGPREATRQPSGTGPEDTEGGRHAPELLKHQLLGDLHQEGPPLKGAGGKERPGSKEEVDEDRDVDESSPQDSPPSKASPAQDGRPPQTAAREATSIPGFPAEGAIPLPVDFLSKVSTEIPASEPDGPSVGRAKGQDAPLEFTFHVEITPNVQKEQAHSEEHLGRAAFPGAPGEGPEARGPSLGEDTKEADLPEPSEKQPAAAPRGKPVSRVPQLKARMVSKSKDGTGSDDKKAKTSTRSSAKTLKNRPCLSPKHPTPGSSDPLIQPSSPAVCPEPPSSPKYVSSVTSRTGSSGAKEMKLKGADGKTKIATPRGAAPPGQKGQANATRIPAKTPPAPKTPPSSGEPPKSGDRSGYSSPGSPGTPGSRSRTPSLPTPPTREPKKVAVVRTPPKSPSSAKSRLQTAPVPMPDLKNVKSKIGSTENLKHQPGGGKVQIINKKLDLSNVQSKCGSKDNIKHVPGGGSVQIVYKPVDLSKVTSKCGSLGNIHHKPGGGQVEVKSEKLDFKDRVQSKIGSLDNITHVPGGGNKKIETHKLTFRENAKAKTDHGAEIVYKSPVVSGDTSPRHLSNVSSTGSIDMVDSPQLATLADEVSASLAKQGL

Structure (SMILES)	Activity [1]	further results
COc1cccc2sc(NC(=O)c3cccc(C(F)(F)F)c3)nc12	84.7%	–
COc1cccc2sc(NS(=O)(=O)c3cc(Cl)cc(Cl)c3)nc12	39.3%	–
COc1cccc2sc(NC(=O)c3cc(Cl)cc(Cl)c3)nc12	95.4%	–
COc1cccc2sc(NC(=O)Nc3ccccc3I)nc12	125%	–
COc1cccc2sc(NC(=O)c3ccc(F)cc3)nc12	103%	–
COc1cccc2sc(NC(=O)Nc3ccc(C(F)(F)F)cc3)nc12	94.8%	–
O=C(Nc1ccc2cc[nH]c2c1)Nc1ccccc1I	83.4%	–
COc1cccc2sc(NC(=O)c3ccccc3Cl)nc12	262%	–
COc1ccccc1NC(=O)Nc1nc2c(OC)cccc2s1	199%	–
COc1cccc2sc(NS(=O)(=O)c3ccccc3I)nc12	5.8%	inhibition [2]: inactive
COc1cccc2sc(NC(=O)Nc3ccc(F)cc3)nc12	145%	–
O=C(Nc1ccc2[nH]ccc2c1)Nc1ccccc1I	40.3%	–
COc1cccc2sc(NC(=O)c3cccc([N+](=O)[O-])c3)nc12	48.1%	–
COc1cccc2sc(NS(=O)(=O)c3ccccc3[N+](=O)[O-])nc12	41%	–
COc1cccc2sc(NC(=O)Nc3ccc(I)cc3)nc12	141%	–
COc1cccc2sc(NC(=O)Nc3ccccc3)nc12	130%	–
COc1cccc2sc(NS(=O)(=O)c3ccc(F)cc3)nc12	70.4%	–
COc1cccc2sc(NS(=O)(=O)c3cccc(C(F)(F)F)c3)nc12	56%	–
COc1cccc2sc(NS(=O)(=O)c3ccc(F)cc3F)nc12	87.9%	–
O=C(Nc1ccc([N+](=O)[O-])cc1)Nc1cccc2[nH]ccc12	4%	inhibition [3]: Dose-Dependent Effect; inhibition [2]: Active; inhibition [4]: inactive; inhibition [5]: inactive; inhibition [6]: Active; inhibition [7]: Active; inhibition [8]: Active; inhibition [9]: Active; inhibition [10]: Active; inhibition [11]: Active; Activity [12]: Non-Toxic; Activity [13]: Toxic
COc1ccccc1S(=O)(=O)Nc1nc2c(OC)cccc2s1	79.3%	–
COc1ccccc1C(=O)Nc1nc2c(OC)cccc2s1	182%	–
O=C(Nc1ccccc1I)Nc1cccc2[nH]ccc12	38.3%	–

Structure (SMILES)	Activity [1]	further results
COc1cccc2sc(NC(=O)c3ccc(C(F)(F)F)cc3)nc12	116%	–
COc1cccc2sc(NC(=O)c3ccc(F)cc3F)nc12	128%	–
COc1cccc2sc(NS(=O)(=O)c3ccc(Br)cc3)nc12	43.1%	–
COc1cccc2sc(NS(=O)(=O)c3ccccc3C)nc12	32.7%	–
O=S(=O)(Nc1ccc2[nH]ccc2c1)c1ccccc1I	59.7%	–
O=[N+]([O-])c1ccc(S(=O)(=O)Nc2ccc3cc[nH]c3c2)cc1	63.5%	–
O=[N+]([O-])c1ccc(S(=O)(=O)Nc2ccc3[nH]ccc3c2)cc1	97.6%	–
COc1cccc2sc(NC(=O)Nc3cccc([N+](=O)[O-])c3)nc12	78.1%	–
O=S(=O)(Nc1ccc2cc[nH]c2c1)c1ccccc1I	104%	–
COc1cccc2sc(NC(=O)Nc3ccccc3C)nc12	148%	–
COc1cccc2sc(NC(=O)c3ccccc3[N+](=O)[O-])nc12	102%	–
COc1cccc2sc(NC(=O)c3cccs3)nc12	86.6%	–
COc1cccc2sc(NS(=O)(=O)c3ccc([N+](=O)[O-])cc3)nc12	9.5%	inhibition [2]: inactive
COc1cccc2sc(NS(=O)(=O)c3ccc(C#N)cc3)nc12	46.1%	–
COc1cccc2sc(NC(=O)c3ccccc3)nc12	107%	–
O=[N+]([O-])c1ccc(S(=O)(=O)Nc2cccc3[nH]ccc23)cc1	83.9%	–
COc1cccc2sc(NC(=O)Nc3cc(Cl)cc(Cl)c3)nc12	> 200%	–
COc1cccc2sc(NS(=O)(=O)c3cccc([N+](=O)[O-])c3)nc12	40.1%	–
COc1cccc2sc(NC(=O)c3ccc([N+](=O)[O-])cc3)nc12	45.4%	–
COc1cccc2sc(NC(=O)c3ccc(I)cc3)nc12	> 200%	–
COc1cccc2sc(NS(=O)(=O)c3ccc(C(F)(F)F)cc3)nc12	53.8%	–
COc1cccc2sc(NS(=O)(=O)c3ccccc3F)nc12	64.9%	–
COc1cccc2sc(NC(=O)Nc3cccc(C(F)(F)F)c3)nc12	> 200%	–

Structure (SMILES)	Activity [1]	further results
COc1cccc2sc(NC(=O)Nc3ccccc3[N+](=O)[O-])nc12	64.4%	–
COc1cccc2sc(NC(=O)c3ccccc3C)nc12	137%	–
COc1cccc2sc(NC(=O)c3ccccc3I)nc12	137%	–
COc1cccc2sc(NC(=O)Nc3ccc(Cl)cc3)nc12	173%	–
COc1cccc2sc(NC(=O)Nc3ccc(C#N)cc3)nc12	> 200%	–
COc1cccc2sc(NS(=O)(=O)c3ccccc3)nc12	74.6%	–
O=C(Nc1ccc([N+](=O)[O-])cc1)Nc1ccc2[nH]ccc2c1	2.9%	inhibition [4]: inactive; inhibition [5]: inactive; inhibition [6]: Active; inhibition [7]: Active; inhibition [8]: Active; inhibition [9]: Active; inhibition [10]: Active; inhibition [11]: Active; Activity [12]: Non-Toxic; Activity [13]: Toxic
COc1cccc2sc(NS(=O)(=O)c3ccccc3Cl)nc12	19.3%	–
COc1cccc2sc(NS(=O)(=O)c3cccs3)nc12	41.6%	–
COc1cccc2sc(NS(=O)(=O)c3ccc(I)cc3)nc12	42.8%	–
COc1cccc2sc(NC(=O)c3ccccc3F)nc12	98.7%	–
O=S(=O)(Nc1cccc2[nH]ccc12)c1ccccc1I	74.8%	–
COc1cccc2sc(NC(=O)Nc3ccc(Br)cc3)nc12	170%	–
COc1cccc2sc(NC(=O)Nc3ccccc3F)nc12	> 200%	–
COc1cccc2sc(NC(=O)Nc3ccc(F)cc3F)nc12	184%	–
COc1cccc2sc(NC(=O)c3ccc(C#N)cc3)nc12	128%	–
COc1cccc2sc(NC(=O)Nc3cccs3)nc12	41.6%	–
COc1cccc2sc(NC(=O)c3ccc(Br)cc3)nc12	> 200%	–
COc1cccc2sc(NS(=O)(=O)c3ccc(Cl)cc3)nc12	40.3%	–
COc1cccc2sc(NC(=O)c3ccc(Cl)cc3)nc12	116%	–
COc1cccc2sc(NC(=O)Nc3ccc([N+](=O)[O-])cc3)nc12	79%	–
